This is a sample that favours compounds with a hit; in the whole collection about 3.3% have one here.
HTR2A ag: mouse Htr2a agonists via beta-arrestin recruitment, primary screen, cell-based, luminescence. 5-hydroxytryptamine receptor 2A (Mus musculus), P35363. activation, % at 7.6 µM. CHO-K1 mHTR2A beta-arrestin complementation; percent of 30 µM serotonin response. AID 624169, 2012. 360,000 tested, 0.66% active;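 active = activation above a run cutoff, the mean activation of all tested compounds plus 3 SD, cut at about 14% in these data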;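 also: 0% = plate median of compound wells and 100% = 30 µM serotonin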
Arr AP2 block: inhibitors of beta-arrestin/AP2 binding, primary screen, biochemical, GPCR trafficking, flow cytometry. AID 504490, 2011. FITC-arrestin peptide / GST-AP2 beads; AP2 beta2 appendage carries R879A mutation. 340,000 tested, 0.31% active. inhibition, % at 10 µM;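 active = inhibition above a set limit, near 3 SD of compounds lacking own fluorescence, cut at about 54% in these data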;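 also: plate controls were DMSO wells for no effect and 5 µM unlabelled arrestin peptide for full effect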
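System: GST-AP2 R879A glutathione beads; medium: PBS, Tween 20 0.05%, BSA 0.1%; reagent: fluorescein-tagged arrestin peptide at 50 nM final; schedule: pre-incubation 12 min, peptide binding 1 h, room temperature; detection: flow cytometry, FL1 (488/535 nm); read-out: inhibition as reduced fluorescein signal on beads, percent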
PfM18AAP inh-1: PfM18AAP inhibitors, malaria aminopeptidase, primary screen, biochemical, QFRET, recombinant enzyme; H-Glu-NHMec fluorogenic cleavage; 290,000 tested, 1.2% active; AID 1822, 2009; inhibition, % at 7.35 µM; M18 aspartyl aminopeptidase (Plasmodium falciparum 3D7);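 active = inhibition above the campaign mean inhibition over all tested compounds plus 3 SD, cut at about 28% in these data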;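 also: 0% = plate median of test compound wells and 100% = 2 mM ZnCl2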
Lipid droplet: inhibitors of hepatocyte lipid droplet formation, primary screen, imaging, high-throughput imaging, BODIPY stain | AML12 mouse hepatocytes, oleate lipid droplets | inhibition, % at 6.5 µM | 240,000 tested, 0.4% active;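 active = lipid droplet intensity inhibited by at least 50%, with more than 500 cells counted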
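Material – AML12 mouse liver cells · Also added – oleate loading, 100 µM · Compound dosing – 6.5 µM single-point dosing · Times – overnight treatment with compound plus oleate · Measured by – fluorescence imaging, 20x objective, two fields per well · Read-out – percent inhibition of filter-corrected integrated lipid droplet intensity per well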
HGIII-sPLA2 inh: human group III sPLA2 inhibitors, primary screen, biochemical, QFRET, BODIPY PC-A2 liposome substrate; QFRET BODIPY PC-A2 liposome hydrolysis, fluorescence; AID 743126, 2013; Group 3 secretory phospholipase A2 (Homo sapiens), Q9NZ20; 370,000 tested, 0.56% active; inhibition, % at 12.2 µM;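 active = inhibition above mean plus 3 SD of compounds lying within the high and low control bounds, cut at about 19% in these data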;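 also: 0% = median of test compound wells and 100% = no enzyme DMSO wells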
NRP1-CendR mod: modulators of CendR peptide binding to NRP-1, primary screen, biochemical, fluorescence polarization, uHTS; FAM-RPARPAR peptide binding to NRP-1; Neuropilin-1 (Homo sapiens), O14786; 360,000 tested, 0.85% active; inhibition, % at 25 µM;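 active = inhibition or corrected inhibition above about 18%, plus a signal ratio from 0.5 to 1.5, limit read from the data, passing the limit was not always enough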
Target sequence (O14786 whole entry, looked up): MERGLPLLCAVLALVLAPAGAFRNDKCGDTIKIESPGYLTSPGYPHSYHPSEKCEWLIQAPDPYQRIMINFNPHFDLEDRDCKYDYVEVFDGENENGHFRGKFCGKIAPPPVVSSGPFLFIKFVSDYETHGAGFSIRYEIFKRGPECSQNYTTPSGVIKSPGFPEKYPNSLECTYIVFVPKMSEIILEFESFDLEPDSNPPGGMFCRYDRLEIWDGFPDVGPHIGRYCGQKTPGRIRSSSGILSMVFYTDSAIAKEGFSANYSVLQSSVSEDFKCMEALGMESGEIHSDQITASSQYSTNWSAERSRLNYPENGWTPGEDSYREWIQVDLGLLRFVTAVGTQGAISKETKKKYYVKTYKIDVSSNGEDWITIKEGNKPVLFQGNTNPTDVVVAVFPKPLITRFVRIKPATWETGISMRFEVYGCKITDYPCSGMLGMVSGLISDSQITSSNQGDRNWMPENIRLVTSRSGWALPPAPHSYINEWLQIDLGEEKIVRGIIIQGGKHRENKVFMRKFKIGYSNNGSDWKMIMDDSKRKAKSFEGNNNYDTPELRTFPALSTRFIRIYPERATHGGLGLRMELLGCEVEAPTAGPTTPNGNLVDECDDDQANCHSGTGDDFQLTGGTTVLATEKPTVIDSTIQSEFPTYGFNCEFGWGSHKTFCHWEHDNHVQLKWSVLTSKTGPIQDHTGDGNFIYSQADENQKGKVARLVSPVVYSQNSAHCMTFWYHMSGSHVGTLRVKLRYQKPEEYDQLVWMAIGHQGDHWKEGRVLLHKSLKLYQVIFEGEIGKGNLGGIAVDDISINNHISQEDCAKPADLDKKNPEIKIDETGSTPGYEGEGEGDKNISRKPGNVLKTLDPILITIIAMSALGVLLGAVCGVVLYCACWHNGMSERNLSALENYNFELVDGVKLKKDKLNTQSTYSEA
PfM18AAP inh-2: PfM18AAP inhibitors, malaria aminopeptidase, confirmation, biochemical, QFRET, recombinant enzyme, triplicate; inhibition, % at 7.35 µM; H-Glu-NHMec fluorogenic cleavage; 2,400 tested, 28% active; shares compounds with PfM18AAP inh-1;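 active = mean inhibition over replicate wells above the hit cutoff set for the earlier primary screen, cut at about 29% in these data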;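 also: 0% = median of test compound wells and 100% = 2 mM ZnCl2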
CTSL1 confirm: cathepsin L1 inhibitors, retest, confirmation, counter-screen for PFM18AAP inhibitor project, biochemical, QFRET, triplicate | shares compounds with PfM18AAP inh-1 | purified cathepsin L1, Z-Leu-Arg-MCA fluorescence | inhibition, % at 5.96 µM | 2,400 tested, under 10 active;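 active = average inhibition across replicates above the hit cutoff set in the earlier primary screen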;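 also: 0% = median of test compound wells and 100% = Z-Phe-Ala-diazomethylketone 1 µM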
Numbers without * were called inactive; x = no result shown.

SMILES | HTR2A ag | Arr AP2 block | PfM18AAP inh-1 | Lipid droplet | HGIII-sPLA2 inh | NRP1-CendR mod | PfM18AAP inh-2 | CTSL1 confirm
COc1ccc(CC(=O)OCc2cc3ccc(C)cc3[nH]c2=O)cc1 | 2 | -5 | -2 | x | -13 | 0 | x | x
Cc1cc(/C=N/Nc2ccc([N+](=O)[O-])cn2)c(C)n1-c1ccc(C(=O)O)cc1 | 5 | x | 50* | 14 | -7 | -127 | -24 | -2
N#CC1=C(N)SC(N)=C(C#N)C1C1CC=CCC1 (stereo not given) | 0 | -3 | 36* | -1 | 2 | -21 | -11 | -3
CCCCCNC(=O)c1cccc(S(=O)(=O)N2CC3(C)CC2CC(C)(C)C3)c1 (stereo not given) | -4 | -5 | x | x | -18 | 3 | x | x
COc1cc(/C=C/C(=O)Nc2nnc(CC(C)(C)C)s2)cc(OC)c1OC | 1 | 11 | 34* | 19 | 8 | -2 | -8 | 2
CCOC(=O)NC1(Nc2ccc(C)cc2)Oc2ccccc2O1 | 0 | 7 | 58* | 14 | 4 | -1 | 60* | -3
COCCNC(=O)C1(C)CCCN(CCOc2ccc(Cl)cc2)C1 (stereo not given) | 5 | x | x | x | 12 | 5 | x | x
O=C(Nc1nnc([C@H]2C[C@H](O)[C@@H](CO)O2)s1)c1ccccc1F | 4 | x | x | x | 7 | -5 | x | x
CC(C)(C)OC(=O)NCc1ccc(NC(=O)c2nc[nH]c2C(=O)NCCCNC(=O)c2[nH]cnc2C(=O)Nc2ccc(CNC(=O)OC(C)(C)C)cc2)cc1 | 2 | 7 | x | x | x | -4 | x | x
CCOc1ccccc1C(=O)N/N=C/c1coc2ccc(Cl)cc2c1=O | 1 | -3 | 33* | -11 | -10 | -23 | -22 | 2
S=C(Nc1ccc(Br)cc1Cl)Nn1cnnc1 | 7 | 11 | 77* | 4 | 7 | 8 | 80* | 2
O=C(NNC(=S)Nc1ccccc1)Nc1ccccc1 | -2 | 34 | 53* | 20 | 5 | -10 | 18 | -6
CNC(=S)NNC(=O)c1cccn(Cc2ccc(Cl)c(Cl)c2)c1=O | -3 | -19 | 15 | x | 14 | 6 | x | x
Cc1cc(C)n2c(=S)[nH]nc2n1 | 5 | -5 | 81* | x | 7 | -2 | 72* | 2
Cc1nn(C)cc1CN(C)C(=O)C1CCC(=O)N(CCc2cccc(F)c2)C1 (stereo not given) | 3 | x | x | x | -4 | -5 | x | x
Cc1cc(C)n2nc(SCN3C(=O)c4ccccc4C3=O)nc2n1 | 4 | 14 | 77* | x | 2 | -10 | -42 | 3
COc1ccc(OC)c(NC(=O)Nc2c(O)ccc3ccccc23)c1 | -3 | 1 | x | x | -64 | -12 | x | x
CCOC(=O)NC1(NC2CCCCC2)Oc2ccccc2O1 | 1 | 6 | 55* | x | 2 | 7 | 35* | 0
O=C(NC(=S)NNS(=O)(=O)c1ccccc1)c1ccc([N+](=O)[O-])cc1 | 0 | x | 50* | 22 | 2 | 0 | -9 | 4
S=C(Nc1ccccn1)c1ccccn1 | -2 | -5 | 36* | 7 | 4 | -11 | -23 | 2
C#CCNC(=O)C[C@@H]1C[C@]2(C(=O)OCC)CCC3=C2N(CCC3)C1=O | x | x | x | x | 5 | x | x | x
O=C(CSc1nc2ccccc2n1CCc1ccccc1)c1ccc(O)c(O)c1 | 3 | -25 | 44* | -9 | 24* | -36 | 11 | -3
COc1ccc2c3c(cccc13)OC2=O | -3 | 20 | 4 | -4 | 9 | -19 | x | x
COC(=O)/C=C1\SC(N2CCOCC2)=C(c2ccc(OC)cc2)C1=O | 5 | 8 | 47* | 0 | 2 | 4 | 32* | -1
CCCCC(CC)CO (stereo not given) | 2 | 0 | x | x | 1 | 7 | x | x
SMILES | HTR2A ag | Arr AP2 block | PfM18AAP inh-1 | Lipid droplet | HGIII-sPLA2 inh | NRP1-CendR mod | PfM18AAP inh-2 | CTSL1 confirm
COc1cc(CNc2ccc(CNc3ncn[nH]3)cc2)cc(Cl)c1OCc1ccccc1 | -1 | 1 | 34* | 17 | 2 | 2 | -41 | 1
CC(=O)Nc1ccccc1O | -2 | 7 | 1 | -6 | 0 | -3 | x | x
COc1ccc(Cn2ccnc2SCC(=O)Nc2ccc(F)cc2F)cc1 | -1 | x | x | x | -6 | 12 | x | x
CNC(=O)N(O)C1N(C)C(=O)N(CC(=O)OC)C1(C)C (stereo not given) | 11 | -5 | 37* | x | 7 | 0 | -23 | 1
C=C1CCN(C(C(=O)OC)C(C)C)S(=O)(=O)c2ccccc21 (stereo not given) | 3 | 22 | x | 1 | -1 | 6 | x | x
CC(=O)Oc1ccc2c(=O)c(Oc3ccccc3)coc2c1OC(C)=O | 3 | 4 | 33* | -32 | 2 | -53 | 2 | 0
CC(=O)NC(CC(=O)NNC(=O)c1cc2ccccc2cc1O)c1ccccc1 (stereo not given) | -2 | -16 | 32* | -15 | 5 | -6 | -16 | 1
O=c1[nH]c2nc(Br)[nH]c(=O)c2[nH]1 | -1 | 31 | x | x | 14 | 4 | x | x
O=C(COC(=O)c1ccccc1NC(=O)c1ccccc1)c1ccc([N+](=O)[O-])cc1 | 0 | 2 | 40* | -7 | -1 | 16 | -19 | 5
CCNC(=S)NNc1nncc2ccccc12 | 6 | -23 | 36* | -1 | 1 | -8 | 11 | 2
CCOc1ccc(C(=S)NC2CCCCC2)cc1OCC | 1 | 52 | 37* | 3 | 6 | 0 | 18 | -3
Cc1sc2ccccc2[n+]1CC(=O)c1ccccc1 | 0 | -7 | 52* | -14 | x | -1 | 11 | 0
Cc1ccc(C(=O)COC(=O)CN2C(=O)C3C4CCC(C4)C3C2=O)cc1[N+](=O)[O-] (stereo not given) | -3 | 18 | 2 | 7 | -6 | 6 | x | x
Fc1ccc(C2=Nn3c(nnc3C3CCCCC3)SC2)cc1 | x | x | x | x | 5 | x | x | x
CC(CC(=O)O)Nc1ccccc1O (stereo not given) | 4 | 8 | 38* | -4 | 2 | 10 | 8 | -1
O=C(Nc1ccc(F)cc1)Nn1cnnc1 | 4 | -9 | 58* | 13 | 0 | -17 | 46* | -4
CN1CCN(C(=S)C(=O)Nc2ccc(Br)cc2)CC1 | -2 | 25 | 55* | 18 | 1 | -9 | 14 | -8

High-throughput results (PubChem BioAssay)
